Series [1] is filed under the species Homo sapiens. Kind of series: Selectivity ratio of IC50 for human cathepsin B to IC50 for humanized rabbit cathepsin K.
In series [2] the target is Cathepsin K (Homo sapiens, UniProt P43235). Kind of series: Inhibition of humanized rabbit cathepsin K.
For series [3], the species on record is Homo sapiens. The experiment in a line: Selectivity ratio of IC50 for human cathepsin F to IC50 for humanized rabbit cathepsin K.
For series [4], the species on record is Homo sapiens. The experiment in a line: Selectivity ratio of IC50 for human cathepsin L to IC50 for humanized rabbit cathepsin K.
For series [5], the species on record is Homo sapiens. The experiment in a line: Selectivity ratio of IC50 for human cathepsin S to IC50 for humanized rabbit cathepsin K.
Series [6] can be described thus: Oral bioavailability in rat. It counts as ADME, organism-based. To be noted: in vivo. An outline of the steps:
(§1)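 Pharmacokinetics in rats, rabbits and rhesus monkeys after oral dosing in 1% methocel vehicle. Half-life and oral bioavailability were derived from the plasma profiles.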

Series [7] can be described thus: Decrease in bone resorption assessed as corrected bone resorption measured as ratio of bone resorption IC50 x humanized rabbit cathepsin K IC50 to rabbit cathepsin K IC50 equation. Type of series: functional, tissue-based, Bone element.
Series [8] in a line: Half life in po dosed rhesus monkey. It counts as ADME, organism-based, Macaca mulatta. To be noted: in vivo. An outline of the steps: as §1
The nature of series [9]: Metabolic stability in rabbit hepatocytes assessed as compound remaining. It counts as ADME, cell-based, Oryctolagus cuniculus, Hepatocyte.
Series [10] in a line: Oral bioavailability in rhesus monkey. Type of series: ADME, organism-based, Macaca mulatta. The following applies: in vivo. In short, it runs like this: as §1
A short description of series [11]: Half life in po dosed rabbit. Type of series: ADME, organism-based, Oryctolagus cuniculus. To be noted: in vivo. An outline of the steps: as §1
Series [12] can be described thus: Oral bioavailability in rabbit. Type of series: ADME, organism-based, Oryctolagus cuniculus. To be noted: in vivo. In short, it runs like this: as §1
Series [13] in a line: Metabolic stability in rhesus monkey hepatocytes assessed as compound remaining. It counts as ADME, cell-based, Macaca mulatta, Hepatocyte.
In series [14] the test system is Hepatocyte. Kind of series: Metabolic stability in rat hepatocytes assessed as compound remaining. Type of series: ADME, cell-based.
Series [15] can be described thus: Half life in po dosed rat. It counts as ADME, organism-based. The following applies: in vivo. An outline of the steps: as §1
A short description of series [16]: Oral bioavailability in squirrel monkey. It counts as ADME, organism-based. To be noted: saimiri, in vivo.
Series [17] has as its system Canis familiaris. The experiment in a line: Metabolic stability in dog at 25 mg/kg, po and 5 mg/kg, iv up to 24 hrs. Type of series: ADME, organism-based, Canis lupus familiaris. To be noted: in vivo.
In series [18] the test system is Rattus norvegicus. The experiment in a line: Metabolic stability in rat assessed as conversion to (S)-N-(1-cyanocyclopropyl)-2-((S)-1-(4'-((R)-2,2-difluoro-1-hydroxyethyl)biphenyl-4-yl)-2,2,2-trifluoroethylamino)-4-fluoro-4-methylpentanamide at 25 mg/kg, po. It counts as ADME, organism-based. On the set-up: dose 25 mg/kg, route oral. The following applies: in vivo.

For series [19], the system named is Rattus norvegicus. The experiment in a line: Metabolic stability in rat at 25 mg/kg, po after up to 24 hrs. On the set-up: dose 25 mg/kg, route oral. The following applies: in vivo. It counts as ADME, organism-based.
Series [20] has as its system Rattus norvegicus. The experiment in a line: Metabolic stability in rat at 25 mg/kg, po and 5 mg/kg, iv up to 24 hrs. Type of series: ADME, organism-based. To be noted: in vivo.
Series [21] is described as follows: Metabolic stability in rabbit hepatocytes assessed as formation ratio of (S)-N-(1-cyanocyclopropyl)-2-((S)-1-(4'-((R)-2,2-difluoro-1-hydroxyethyl)biphenyl-4-yl)-2,2,2-trifluoroethylamino)-4-fluoro-4-methylpentanamide to (S)-N-(1-cyanocyclopropyl)-2-((S)-1-(4'-((S)-2,2-difluoro-1-hydroxyethyl)biphenyl-4-yl)-2,2,2-trifluoroethylamino)-4-fluoro-4-methylpentanamide. Type of series: ADME, cell-based, Oryctolagus cuniculus, Hepatocyte.

The subject of series [22] is Hepatocyte. Kind of series: Metabolic stability in rat hepatocytes assessed as formation ratio of (S)-N-(1-cyanocyclopropyl)-2-((S)-1-(4'-((R)-2,2-difluoro-1-hydroxyethyl)biphenyl-4-yl)-2,2,2-trifluoroethylamino)-4-fluoro-4-methylpentanamide to (S)-N-(1-cyanocyclopropyl)-2-((S)-1-(4'-((S)-2,2-difluoro-1-hydroxyethyl)biphenyl-4-yl)-2,2,2-trifluoroethylamino)-4-fluoro-4-methylpentanamide. Type of series: ADME, cell-based.

For series [23], the system named is Hepatocyte. The experiment in a line: Metabolic stability in human hepatocytes assessed as formation ratio of (S)-N-(1-cyanocyclopropyl)-2-((S)-1-(4'-((R)-2,2-difluoro-1-hydroxyethyl)biphenyl-4-yl)-2,2,2-trifluoroethylamino)-4-fluoro-4-methylpentanamide to (S)-N-(1-cyanocyclopropyl)-2-((S)-1-(4'-((S)-2,2-difluoro-1-hydroxyethyl)biphenyl-4-yl)-2,2,2-trifluoroethylamino)-4-fluoro-4-methylpentanamide. Type of series: ADME, cell-based.

The nature of series [24]: Metabolic stability in dog hepatocytes assessed as formation ratio of (S)-N-(1-cyanocyclopropyl)-2-((S)-1-(4'-((R)-2,2-difluoro-1-hydroxyethyl)biphenyl-4-yl)-2,2,2-trifluoroethylamino)-4-fluoro-4-methylpentanamide to (S)-N-(1-cyanocyclopropyl)-2-((S)-1-(4'-((S)-2,2-difluoro-1-hydroxyethyl)biphenyl-4-yl)-2,2,2-trifluoroethylamino)-4-fluoro-4-methylpentanamide. Type of series: ADME, cell-based, Canis lupus familiaris, Hepatocyte.

For series [25], the system named is Rattus norvegicus. The experiment in a line: Metabolic stability in rat assessed as formation ratio of (S)-N-(1-cyanocyclopropyl)-2-((S)-1-(4'-((R)-2,2-difluoro-1-hydroxyethyl)biphenyl-4-yl)-2,2,2-trifluoroethylamino)-4-fluoro-4-methylpentanamide to (S)-N-(1-cyanocyclopropyl)-2-((S)-1-(4'-((S)-2,2-difluoro-1-hydroxyethyl)biphenyl-4-yl)-2,2,2-trifluoroethylamino)-4-fluoro-4-methylpentanamide at 25 mg/kg, po and 5 mg/kg, iv. It counts as ADME, organism-based. The following applies: in vivo.

The subject of series [26] is Canis familiaris. The experiment in a line: Metabolic stability in dog assessed as formation ratio of (S)-N-(1-cyanocyclopropyl)-2-((S)-1-(4'-((R)-2,2-difluoro-1-hydroxyethyl)biphenyl-4-yl)-2,2,2-trifluoroethylamino)-4-fluoro-4-methylpentanamide to (S)-N-(1-cyanocyclopropyl)-2-((S)-1-(4'-((S)-2,2-difluoro-1-hydroxyethyl)biphenyl-4-yl)-2,2,2-trifluoroethylamino)-4-fluoro-4-methylpentanamide at 25 mg/kg, po and 5 mg/kg, iv. It counts as ADME, organism-based, Canis lupus familiaris. The following applies: in vivo.

Where only a bound is given, the exact number is not on record here.

What is called IC50 is the point on the concentration scale where inhibition reaches its midpoint. Turning to `CC(C)(F)C[C@H](N[C@@H](c1ccc(-c2ccc(C3(O)CC3)cn2)cc1)C(F)(F)F)C(=O)NC1(C#N)CC1`, the Ratio IC50 in series [1] turned out to be 3640; in series [3], 2760; in series [4], 18000; in series [5] it was 210. Also, the midpoint of inhibition in series [2], the IC50, lay at 0.3 nM. Moreover, the bioavailability in series [6] amounted to 7%.
As a reminder, the half-life is how long it takes for the measured level to halve. `CC(C)(F)C[C@H](N[C@@H](c1ccc(-c2ccc([C@@H](O)C(F)F)cc2)cc1)C(F)(F)F)C(=O)NC1(C#N)CC1`: the half-maximal inhibitory concentration (IC50) turned out to be 10 nM in [7] and 0.4 nM in series [2]. In addition, the half-life in [8] is 11 h; in [11] it was 14 h; in series [15], 7 h. The Ratio IC50 in series [1] came to 1160; in series [3], 1460; in [4], 11900; in series [5] it was 243. Besides, the figures for the Stability in [9], in series [13] and in series [14] were 93%, 93% and 95%, respectively. Moreover, the bioavailability in series [10] is 64%; in series [12] it was 70%; in [6] it was 122%.
For the compound `CC(C)(F)C[C@H](N[C@@H](c1ccc(-c2ccc3ncccc3c2)cc1)C(F)(F)F)C(=O)NC1(C#N)CC1`, the concentration for half-maximal inhibition (IC50) in [7] was 8 nM; in series [2] it was 0.4 nM. The Ratio IC50 amounted to 3000 in [1], 6020 in [4] and 44 in series [5].
Take `CC(C)(F)C[C@H](N[C@@H](c1ccc(-c2ccc(C3(C(N)=O)CC3)cn2)cc1)C(F)(F)F)C(=O)NC1(C#N)CC1`: the IC50 in series [7] was found to be 35 nM; in [2], 0.5 nM. Also, the Ratio IC50 in [1] turned out to be 3920; in [3], 3440; in series [4] it was 3700; in series [5], 849.
On to `CC(C)(F)C[C@H](N[C@@H](c1ccc(-c2ccc(C3(C(N)=O)CC3)cc2)cc1)C(F)(F)F)C(=O)NC1(C#N)CC1`, for which the 50% inhibitory concentration (IC50) turned out to be 12 nM in [7] and 0.2 nM in series [2]. The Ratio IC50 in [1] was found to be 1560; in [3], 2380; in [4], 11100; in [5] it was 766. The bioavailability in series [16] came to 5%; in series [6], 8%.
Take `CC(C)(F)C[C@H](N[C@@H](c1ccc(-c2ccc(S(C)(=O)=O)nc2)cc1)C(F)(F)F)C(=O)NC1(C#N)CC1`: the IC50 in [7] turned out to be 8 nM; in series [2], 2.6 nM. Moreover, the values for the Ratio IC50 in series [1], in [4] and in [5] were 725, 1300 and 28, respectively.
With `CC(C)(F)C[C@H](N[C@@H](c1ccc(-c2ccc(C(C)(C)O)cc2)cc1)C(F)(F)F)C(=O)NC1(C#N)CC1`, the 50% inhibitory concentration (IC50) in series [7] was found to be 10 nM; in [2] it was 0.2 nM. Moreover, the Ratio IC50 in series [1] is 2200; in [3], 2410; in series [4], 28900; in series [5] it was 715. Further, the bioavailability in series [6] was 24%. In series [15], this compound yielded a half-life below 1 h.
On to `Cc1csc(-c2ccc([C@H](N[C@@H](CC(C)(C)F)C(=O)NC3(C#N)CC3)C(F)(F)F)cc2)n1`, for which the figures for the IC50 in series [7] and in [2] were 14 nM and 0.3 nM, respectively. Moreover, the Ratio IC50 amounted to 4040 in series [1], 1980 in series [3], 18800 in series [4] and 777 in series [5]. For the same compound, the bioavailability in series [16] worked out at 5%; in [6] it was 10%.
Take `CC(C)(F)C[C@H](N[C@@H](c1ccc(-c2ccc(S(C)(=O)=O)cc2)cc1)C(F)(F)F)C(=O)NC1(C#N)CC1` [ODANACATIB]: the IC50 in series [7] was 5 nM; in series [2], 0.2 nM. The Ratio IC50 in series [1] stood at 5170; in series [3], 3230; in [4], 15000; in series [5] it was 300.
Turning to `[2H][C@@](O)(c1ccc(-c2ccc([C@H](N[C@@H](CC(C)(C)F)C(=O)NC3(C#N)CC3)C(F)(F)F)cc2)cc1)C(F)F`, the Stability result is given as “Stable” in series [17], “Unstable” in series [18], “Stable” in series [19] and “Stable” in series [20].
As to `CC(C)(F)C[C@H](N[C@@H](c1ccc(-c2ccc([C@H](O)C(F)F)cc2)cc1)C(F)(F)F)C(=O)NC1(C#N)CC1`, the IC50 in series [7] was 7 nM; in series [2], 0.4 nM. For the same compound, the half-life is 6 h in [8], 8 h in series [11] and 10 h in series [15]. The Ratio IC50 in [1] was determined as 1470; in series [3], 1600; in series [4], 14100; in series [5] it was 197. In addition, the Stability in series [9] turned out to be 70%; in series [13], 88%; in [14], 94%. The results for the bioavailability in [10], in series [12] and in series [6] were 139%, 132% and 86%, respectively.
Regarding `CC(C)(F)C[C@H](N[C@@H](c1ccc(-c2ccc(C(=O)C(F)F)cc2)cc1)C(F)(F)F)C(=O)NC1(C#N)CC1`, the Ratio is given as 48 in series [21]; 24 in [22]; above 200 in [23]; 5 in series [24]; above 10 in series [25]; 5 in series [26]. For the same compound, the Stability entry in series [17], in series [19] and in [20] was “Stable” in each case.
As for `CC(C)(F)C[C@H](N[C@@H](c1ccc(-c2ccc(C3(O)CC3)cc2)cc1)C(F)(F)F)C(=O)NC1(C#N)CC1`, the IC50 in series [7] was 13 nM; in series [2] it was 0.2 nM. Further, the Ratio IC50 in series [1] was 1420; in series [3], 1150; in series [4] it was 11000; in series [5], 106.
For the compound `[2H][C@](O)(c1ccc(-c2ccc([C@H](N[C@@H](CC(C)(C)F)C(=O)NC3(C#N)CC3)C(F)(F)F)cc2)cc1)C(F)F`, the Stability result in series [17] is reported as “Stable”; in series [18], “Unstable”; in [19], “Stable”; in [20], “Stable”.
On to `C[C@H](C(N)=O)c1ccc(-c2ccc([C@H](N[C@@H](CC(C)(C)F)C(=O)NC3(C#N)CC3)C(F)(F)F)cc2)cc1`, for which the IC50 in series [7] came to 35 nM; in series [2] it was 0.2 nM. Further, the Ratio IC50 in [1] was 1440; in series [3], 3590; in [4] it was 21300; in [5], 693.

For the origin of these results see ChEMBL document CHEMBL1156833, “The discovery of MK-0674, an orally bioavailable cathepsin K inhibitor” (Bioorg Med Chem Lett, 2010).
